# Bioassay records from PubChem BioAssay.
# SIAE primary: human SIAE inhibition, primary screen. inhibition, % at 9.66 µM. AID 1053197. SIAE FP-Rh probe binding, fluorescence polarization. Q9HAT2. 370,000 tested, 0.69% active;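 active means inhibition above a cutoff: mean of compounds within the control limits plus 3 SD of those, cut at about 17% in these data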;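 further: 0% = plate median of compound wells and 100% = probe without SIAE protein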
# Target sequence (Q9HAT2 whole entry, looked up): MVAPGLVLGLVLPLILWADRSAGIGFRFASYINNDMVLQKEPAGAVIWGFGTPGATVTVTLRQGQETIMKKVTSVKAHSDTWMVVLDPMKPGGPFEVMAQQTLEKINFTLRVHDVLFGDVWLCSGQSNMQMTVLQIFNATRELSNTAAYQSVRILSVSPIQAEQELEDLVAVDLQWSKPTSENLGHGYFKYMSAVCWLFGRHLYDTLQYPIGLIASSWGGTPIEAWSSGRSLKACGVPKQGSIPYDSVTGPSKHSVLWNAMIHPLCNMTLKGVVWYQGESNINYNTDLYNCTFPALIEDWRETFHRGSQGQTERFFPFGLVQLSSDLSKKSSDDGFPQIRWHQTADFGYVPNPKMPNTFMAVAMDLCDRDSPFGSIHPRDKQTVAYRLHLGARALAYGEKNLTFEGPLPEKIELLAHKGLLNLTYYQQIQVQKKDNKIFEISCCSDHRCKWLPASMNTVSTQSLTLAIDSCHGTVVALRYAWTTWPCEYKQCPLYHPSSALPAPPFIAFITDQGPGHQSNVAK
# mABHD4 FP: ABHD4 (mouse) inhibition, primary FP screen | Q8VD66 | purified mABHD4, FP-Rh probe fluorescence polarization | inhibition, % at 8.92 µM | 370,000 tested, 0.54% active | AID 720543;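 active means inhibition exceeding the mean over every tested compound plus 3 SD, cut at about 30% in these data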;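 further: 0% = plate median of compound wells and 100% = S159A mutant with DMSO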
#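 Assay system: wild-type mouse ABHD4 protein; compound: single nominal dose of 8.92 µM, 0.89% DMSO final; schedule: 45 min + 60 min at 25 °C; measured by: FP readout, ex 525 nm / em 598 nm; evaluation: % inhibition of FP-Rh probe binding versus controls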
# PRMT1 FP inh: inhibitors of human PRMT1 | recombinant PRMT1, activity-based probe fluorescence polarization | 370,000 tested, 1.3% active | Q99873 | inhibition, % at 2.79 µM;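 active means inhibition above about 21% made by adding two undisclosed values, limit read from the data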
# rCAG RNA binder: binds r(CAG) RNA repeats; 370,000 tested, 1.3% active; AID 651821; inhibition, % at 3 µM; r(CAG) RNA repeat, TO-PRO-1 dye displacement fluorescence;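 active means inhibition above the plate cutoff, the mean of all test compounds on that plate plus 3 SD, cut at about 35% in these data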;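 further: 0% = DMSO alone and 100% = 100 µM mitoxantrone as full dye displacement; higher means more dye released from RNA so lower well fluorescence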
# TCR CD3 inh: inhibitors of human TCR-CD3 interaction; TAMRA-labeled TCR probe fluorescence, biochemical; AID 651800; 360,000 tested, 0.37% active; inhibition, % at 9.4 µM; in the data active means inhibition above about 19%;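 further: recombinant mutant TCR 2C K166C tagged with TAMRA read by polarization; 0% = receptor in buffer alone and 100% = receptor with positive control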
# mABHD4 conf: ABHD4 (mouse) inhibition, FP confirmation. inhibition, % at 8.92 µM. shares compounds with mABHD4 FP. 1,800 tested, 55% active. purified mABHD4, FP-Rh probe fluorescence polarization;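 active means mean inhibition across replicates above the hit cutoff set in the primary screen, cut at about 30% in these data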;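 further: 0% = wild-type ABHD4 with DMSO and 100% = catalytically dead S159A mutant with DMSO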
# SIAE confirm: human SIAE inhibition, confirmation; shares compounds with SIAE primary; SIAE FP-Rh activity-based probe, fluorescence polarization; inhibition, % at 9.66 µM; 2,300 tested, 13% active; AID 1117263;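 active means mean inhibition of the replicates above the hit cutoff set in the primary screen, cut at about 17% in these data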;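 further: 0% = SIAE with DMSO and probe and 100% = probe without SIAE; inhibitors lower polarization as more probe stays unbound to SIAE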
# Starred values were filed as active, the others as inactive; x = no result given; + = active, no number. Compounds with a hit are over-represented: about 3.3% of the library has one in this group of screens.
SMILES,SIAE primary,mABHD4 FP,PRMT1 FP inh,rCAG RNA binder,TCR CD3 inh,mABHD4 conf,SIAE confirm
NC(c1csc(Nc2ccccn2)n1)c1ccccc1Cl (stereo unspecified),-5,5,-5,3,-2,x,x
CCOC(=O)C1=C(C)N=C2c3ccccc3C(=O)C2C1c1ccc(Cl)cc1 (stereo unspecified),19*,35*,0,4,-2,66*,6
O=C1C=C(Nc2cccc3cccnc23)c2ccccc2C1=O,19*,59*,9,24,14,25,4
Cc1nc2sc(C(=O)NC3CC3)c(N)c2c(C)c1Cl,3,3,6,4,x,x,x
Cc1cc(C(=O)O[C@@H]2CCC[C@@]3(C(=O)N(Cc4ccccc4)c4ccccc43)[C@H]2NC(=O)CCc2ccccc2)no1,3,-6,-4,9,x,x,x
CN(C)c1ccc(NC(=S)Nc2ccc3c(c2)c(=O)n(C)n3-c2ccc(C(C)(C)C)cc2)cc1,20*,31*,8,12,-8,45*,8
Cc1ccc(-c2cc(C(=O)NN=Cc3cccc(OCc4ccccc4)c3)[nH]n2)cc1C,-67,-47,-3,15,x,x,x
O=C(O)CN1C(=O)/C(=C/C=C/c2ccccc2)SC1=S,6,1,8,7,5,x,x
CN(/N=C\c1ccc(O)c(O)c1)c1nc(-c2ccccc2)cc(-c2ccccc2)n1,35*,34*,-1,29,2,123*,-22
CCOC(=O)Cc1cc(=O)c2c(=O)n(-c3ccccc3)[nH]c2[nH]1,18*,57*,12,27,6,4,6
C(=C\c1ccccc1)/C=N/Nc1nc2ccccc2[nH]1,22*,32*,-1,2,-1,33*,18*
COc1ccc(CNc2ncnc3c2[nH]c2cc(OC)c(OC)cc23)cc1,37*,32*,-1,7,0,70*,24*
O=C(c1cccc(S(=O)(=O)Nc2ccccc2Cl)c1)N1CCC1,2,-1,1,-1,-3,x,x
Cc1c[nH]c2cccc(-c3ccc(Cl)cc3Cl)c12,3,-12,-1,2,x,x,x
Oc1ccc(O)c(C=NNC(=S)NC2CC3CC2C2C=CCC32)c1 (stereo unspecified),34*,30*,2,26,1,35*,39*
O=C(NNc1c2ccccc2nc2ccccc12)c1ccc(O)cc1O,28*,35*,4,32,-6,62*,10
COC(=O)c1cc(-c2ccc(F)cc2OCc2ccccc2)c(=O)n2c1CCC2,7,-8,-6,0,x,x,x
O=C(NC(=S)Nc1cccc2c(O)cccc12)c1ccco1,17*,30*,6,15,4,4,2
CC(=O)C(=Nc1ccccc1Cl)NNc1ccc(Cl)cc1,18*,43*,71*,-1,-1,-18,1
O=C(/C=C/c1ccc(Cl)c([N+](=O)[O-])c1)Nc1ccc(N2CCCC2)cc1,11,10,-2,17,6,x,x
COc1cccc(/C=N/NC(=O)c2cc3c(OC)ccc(OC)c3[nH]2)c1O,34*,37*,2,28,12,62*,9
Nc1ccc(N2CCN(CCCCN3C(=O)C4CCCN4C3=O)CC2)cc1 (stereo unspecified),31*,81*,5,-1,18,11,9
COc1cccc(-c2cc3nc(-c4ccccc4)cc(N4CCN(C(=O)c5ccoc5)CC4)n3n2)c1,-27,-22,2,15,2,x,x
CCCC[C@H]1C2CC(OC(=O)Nc3ccc4c(c3)OCO4)C(C2)[C@H]2CCCCN21 (stereo partly specified),8,1,2,-3,x,x,x
Cn1c(CNc2ccccc2O)nc2ccccc21,19*,31*,0,9,4,10,10
SMILES,SIAE primary,mABHD4 FP,PRMT1 FP inh,rCAG RNA binder,TCR CD3 inh,mABHD4 conf,SIAE confirm
CC(C)CNc1cccc2c1S(=O)(=O)N(Cc1cn(Cc3cccc(C(F)(F)F)c3)nn1)Cc1ccccc1O2,3,-1,2,8,x,x,x
COc1ccc(C(C)c2cn(C)c3ccccc23)cc1 (stereo unspecified),3,2,-3,5,x,x,x
COc1cc(-c2nc(-c3ccccc3)c(-c3cccs3)[nH]2)cc(OC)c1O,20*,35*,5,11,-4,44*,6
O=C(/C=C1\NC2(CCCC2)Cc2ccccc21)C(=O)N/N=C/c1ccc(O)c(O)c1,29*,32*,6,18,28*,8,-30
C=CCNc1ncnc2c1ncn2[C@H]1CN(Cc2ccco2)C[C@@H](CO)O1,0,-2,-1,-1,5,x,x
Cc1cc2c(N)cccc2nn1,142*,168*,44*,-9,+,116*,65*
COC(=O)c1c(Cl)c2n3ccccc3c(C)c(-c3ccccc3)c-2c1C(=O)OC,21*,44*,34*,-20,17,22,-5
NC(=O)c1sc2nc(-c3cccnc3)ccc2c1N,6,2,8,2,5,x,x
[O-][n+]1c2c(c3c4non(O)c4ccc31)CCCC2,31*,35*,1,12,8,27,28*
CCCCn1c(N)c(N(CCC(C)C)C(=O)C2=COCCO2)c(=O)[nH]c1=O,7,-8,5,-5,-5,x,x
O=[N+]([O-])c1cccc(C=NNc2ccc3ccccc3n2)c1O,17*,37*,0,34,-1,37*,3
CN(c1ccc(OCC(=O)OCC(=O)Nc2ccccc2)cc1)S(=O)(=O)c1ccc(F)cc1,-5,2,2,0,0,x,x
O=C(CCN1CCC(c2ccccc2)C1)c1cccs1 (stereo unspecified),-9,8,-2,-1,-4,x,x
Oc1cccc2c(NC(=S)Nc3ccc(SC(F)F)cc3)cccc12,19*,40*,17,13,-5,-2,2
O=C1C(Cl)=C(Nc2ccc3cn[nH]c3c2)C(=O)c2ccccc21,18*,46*,43*,12,-2,54*,7
COc1cc(C2C3=C(CCCC3=O)Nc3[nH]n(-c4ccccc4)c(=O)c32)cc(OC)c1OC (stereo unspecified),7,7,1,5,10,x,x
CC(C)N1CCCCC(NC(=O)COCc2ccccc2)C1=O (stereo unspecified),-1,0,3,-2,x,x,x
O=C(Nc1cccc(Cl)c1)c1ccccc1,-1,5,4,9,-3,x,x
Cc1ccc(NC(=O)Cn2nnc(-c3ccncc3)n2)cc1C,1,8,-3,1,x,x,x
COc1ccc(C2C(C(=O)Nc3cc(OC)ccc3OC)CCC(=O)N2c2ccc(OC)cc2)cc1 (stereo unspecified),0,-1,-1,7,x,x,x
